According to article PMC12518644 (Scientific Reports, 2025):

Test system: MDA-MB-231 BC cell line
Assay: MTT cytotoxicity assay on MDA-MB-231 breast cancer cells
Assay type: cell-based
Settings: Homo sapiens, MDA-MB-231, 48 h, read-out: IC50 Values, MDA-MB-231, MTT, 48 h
Procedure, shortened: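 Cells grown in DMEM with 10% FBS and 1% antibiotics (100 U/ml penicillin), seeded at 1.0 × 10^4 cells/well, and incubated 24 h at 37 °C under 5% CO2. Medium then replaced with test compound at 6.5, 12.5, 25 or 50 µM for 48 h. MTT (5 mg/mL solution) added for 4 h, formazan dissolved in DMSO, and absorbance read at 570 nm. IC50 derived from dose-response.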

`Cc1ccc(S(=O)(=O)n2cc(/C=N/NC(=O)c3cccc4ccccc34)c3ccccc32)cc1` [Compound 5p, (E )-N’ -[(1-Tosyl-1 H -indol-3-yl)methylene]−1-naphthohydrazide] showed an IC50 of 18.1 ± 0.2 µM.
